Active and inactive are the calls of the source. The rule behind the calls is not given here.
Tests used:
[1] = biological target: T1, Metabotropic glutamate receptor 2 (Homo sapiens, UniProt Q14416); assay: Binding affinity to human metabotropic glutamate receptor 2 expressed in CHOK1 cell membranes by scintillation proximity assay
Target sequence in this assay (Q14416 whole entry): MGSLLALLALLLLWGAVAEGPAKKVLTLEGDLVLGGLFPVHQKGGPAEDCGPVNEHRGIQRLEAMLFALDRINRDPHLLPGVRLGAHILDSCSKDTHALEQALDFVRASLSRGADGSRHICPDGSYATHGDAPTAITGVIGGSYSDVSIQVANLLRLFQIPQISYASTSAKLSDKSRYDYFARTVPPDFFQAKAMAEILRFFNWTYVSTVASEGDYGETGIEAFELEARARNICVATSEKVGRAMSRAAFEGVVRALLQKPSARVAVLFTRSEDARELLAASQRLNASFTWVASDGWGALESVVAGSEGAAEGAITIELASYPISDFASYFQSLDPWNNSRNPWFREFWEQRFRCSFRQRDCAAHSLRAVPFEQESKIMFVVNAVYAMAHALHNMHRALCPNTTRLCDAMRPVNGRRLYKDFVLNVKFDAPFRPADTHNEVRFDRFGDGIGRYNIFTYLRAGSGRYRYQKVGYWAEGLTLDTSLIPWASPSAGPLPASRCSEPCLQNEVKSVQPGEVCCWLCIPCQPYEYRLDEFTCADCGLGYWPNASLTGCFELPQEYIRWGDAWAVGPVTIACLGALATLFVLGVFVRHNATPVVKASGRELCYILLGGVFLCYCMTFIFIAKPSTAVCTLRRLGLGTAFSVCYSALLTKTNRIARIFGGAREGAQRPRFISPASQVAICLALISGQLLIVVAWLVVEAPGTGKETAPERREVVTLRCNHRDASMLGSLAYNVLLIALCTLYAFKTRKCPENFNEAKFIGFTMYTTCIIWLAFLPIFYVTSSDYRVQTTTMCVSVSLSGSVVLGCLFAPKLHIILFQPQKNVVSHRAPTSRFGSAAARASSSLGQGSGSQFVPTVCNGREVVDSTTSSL

[2] = biological target: T1, Metabotropic glutamate receptor 2; assay: Positive allosteric modulation of human metabotropic glutamate receptor 2 expressed in CHOK1 cell membranes assessed as increase in glutamate-induced [35S]GTPgammaS binding preincubated for 30 mins followed by [35S]GTPgammaS addition measured after 30 mins by Topcount scintillation counting method; assay type: functional
Target sequence in this assay (Q14416 whole entry): as above

[3] = biological target: T1, Metabotropic glutamate receptor 2; assay: Displacement of [3H]JNJ-46281222 from human metabotropic glutamate receptor 2 expressed in CHOK1 cell membranes assessed as residence time measured every 30 sec for 120 mins by scintillation proximity assay
Summary of the method: (§1)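 For the SPA competition association, CHO-K1_hmGlu2 membranes (20 µg) were pre-coupled 30 min to WGA SPA beads, then mixed with 6 nM [3H]JNJ-46281222, competitor and 1 mM glutamate. Counts were read every 30 s for 120 min at 28°C.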
Target sequence in this assay (Q14416 19-872 limits assumed): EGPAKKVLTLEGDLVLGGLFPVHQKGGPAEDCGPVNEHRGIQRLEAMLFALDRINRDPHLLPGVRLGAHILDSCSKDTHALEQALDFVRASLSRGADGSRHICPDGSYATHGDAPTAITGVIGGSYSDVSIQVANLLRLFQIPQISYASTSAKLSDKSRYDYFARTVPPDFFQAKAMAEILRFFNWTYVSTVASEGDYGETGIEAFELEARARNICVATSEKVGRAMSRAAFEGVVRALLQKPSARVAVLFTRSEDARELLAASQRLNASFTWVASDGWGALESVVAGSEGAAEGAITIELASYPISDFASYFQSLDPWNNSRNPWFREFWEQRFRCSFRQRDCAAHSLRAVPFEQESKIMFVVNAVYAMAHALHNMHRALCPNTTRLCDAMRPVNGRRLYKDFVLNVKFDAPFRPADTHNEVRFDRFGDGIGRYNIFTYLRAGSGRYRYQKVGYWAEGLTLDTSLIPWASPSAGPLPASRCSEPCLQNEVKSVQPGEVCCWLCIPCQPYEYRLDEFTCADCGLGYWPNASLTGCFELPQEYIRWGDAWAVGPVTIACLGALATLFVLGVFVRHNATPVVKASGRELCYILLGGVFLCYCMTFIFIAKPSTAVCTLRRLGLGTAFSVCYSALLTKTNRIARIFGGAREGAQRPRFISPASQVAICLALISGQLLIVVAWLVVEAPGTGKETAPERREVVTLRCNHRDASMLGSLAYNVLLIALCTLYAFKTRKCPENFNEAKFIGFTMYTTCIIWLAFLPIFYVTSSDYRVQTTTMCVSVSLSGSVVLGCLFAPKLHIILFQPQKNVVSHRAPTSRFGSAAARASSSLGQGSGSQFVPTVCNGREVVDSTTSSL

[4] = biological target: T1, Metabotropic glutamate receptor 2; assay: Displacement of [3H]-JNJ46281222 from human metabotropic glutamate receptor 2 expressed in CHOK1 cell membranes after 60 mins by microbeta counting analysis
Target sequence in this assay (Q14416 whole entry): as the sequence (Q14416 whole entry) above

[5] = biological target: T1, Metabotropic glutamate receptor 2; assay: Positive allosteric modulation of human metabotropic glutamate receptor 2 expressed in CHOK1 cells assessed as cellular impedance at 200 nM incubated for 5mins followed by compound washout in presence of endogenous glutamate levels by RTCA; assay type: cell-based
Target sequence in this assay (Q14416 19-872 limits assumed): as the sequence (Q14416 19-872 limits assumed) above

[6] = biological target: T1, Metabotropic glutamate receptor 2; assay: Displacement of [3H]JNJ-46281222 from human metabotropic glutamate receptor 2 expressed in CHOK1 cell membranes assessed as association rate constant measured every 30 sec for 120 mins by scintillation proximity assay; summary of the method: as §1
Target sequence in this assay (Q14416 19-872 limits assumed): as above

[7] = biological target: T1, Metabotropic glutamate receptor 2; assay: Positive allosteric modulation of human metabotropic glutamate receptor 2 expressed in CHOK1 cells assessed as cellular impedance response by label-free xCELLigence assay
Target sequence in this assay (Q14416 19-872 limits assumed): as above

[8] = biological target: T1, Metabotropic glutamate receptor 2; assay: Positive allosteric modulation of human metabotropic glutamate receptor 2 expressed in CHOK1 cells assessed as cellular impedance measured for 20 mins with 15 sec time interval followed by 40 mins with 5 mins time interval and subsequently measured with 15 mins time interval in presence of endogenous glutamate levels by RTCA; assay type: cell-based
Summary of the method: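 Whole-cell impedance (Cell Index) in CHO-K1_hmGlu2 cells, 40,000/well, 18 h at 37°C before compound addition. Endogenous glutamate was about 90 µM. […] Three experiments in duplicate.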
Target sequence in this assay (Q14416 whole entry): as the sequence (Q14416 whole entry) above

[9] = biological target: T1, Metabotropic glutamate receptor 2; assay: Displacement of [3H]JNJ-46281222 from human metabotropic glutamate receptor 2 expressed in CHOK1 cell membranes assessed as dissociation rate constant measured every 30 sec for 120 mins by scintillation proximity assay; summary of the method: as §1
Target sequence in this assay (Q14416 19-872 limits assumed): as the sequence (Q14416 19-872 limits assumed) above

Rattus norvegicus [10] = assay: Effect on total sleep in Sprague-Dawley rat at 1 to 10 mg/kg, po measured for 2 hrs; assay type: ADME, organism-based; conditions: in vivo
Brain = assay: Unbound concentration in Sprague-Dawley rat brain at 10 mg/kg, po measured after 1 hr; assay type: ADME, organism-based; conditions: in vivo
Rattus norvegicus [11] = assay: In vivo positive allosteric modulation of metabotropic glutamate receptor 2 in Sprague-Dawley rat assessed as reduction in REM at 10 mg/kg, po measured for 24 consecutive 5 mins period; assay type: functional, organism-based
Summary of the method: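 Sprague-Dawley rats (n=8 per group) received single oral doses of 1, 3 or 10 mg/kg or 20% CD vehicle. REM sleep was scored in 24 consecutive 5-min bins over the first 2 h. Comparison was by mixed-model ANOVA.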

[12] = biological target: T1, Metabotropic glutamate receptor 2; assay: Positive allosteric modulation of human metabotropic glutamate receptor 2 expressed in CHOK1 cells assessed as cellular impedance at 60 nM incubated for 5mins followed by compound washout in presence of endogenous glutamate levels by RTCA; assay type: cell-based
Target sequence in this assay (Q14416 19-872 limits assumed): as above

[13] = biological target: T1, Metabotropic glutamate receptor 2; assay: Displacement of [3H]-JNJ46281222 from human metabotropic glutamate receptor 2 expressed in CHOK1 cell membranes after 60 mins by liquid scintillation counting method
Target sequence in this assay (Q14416 whole entry): as the sequence (Q14416 whole entry) above

[14] = biological target: Metabotropic glutamate receptor 6 (Rattus norvegicus) (UniProt P35349); assay: Agonist activity at rat metabotropic glutamate receptor 6 expressed in CHO cell membranes assessed as increase in [35S]GTPgammaS binding preincubated for 30 mins followed by [35S]GTPgammaS addition measured after 30 mins by Topcount scintillation counting method; assay type: functional
[15] = biological target: Metabotropic glutamate receptor 8 (Homo sapiens) (UniProt O00222); assay: Agonist activity at human metabotropic glutamate receptor 8 expressed in HEK293 cells assessed as induction of Ca2+ internalization after 1 hr by fluo-4-AM dye based fluorescence assay; assay type: functional, cell-based
[16] = biological target: Metabotropic glutamate receptor 3 (Homo sapiens) (UniProt Q14832); assay: Agonist activity at human metabotropic glutamate receptor 3 expressed in HEK293 cells assessed as induction of Ca2+ internalization after 1 hr by fluo-4-AM dye based fluorescence assay; assay type: functional, cell-based
[17] = biological target: Metabotropic glutamate receptor 7 (Homo sapiens) (UniProt Q14831); assay: Agonist activity at human metabotropic glutamate receptor 7 expressed in HEK293 cells assessed as induction of Ca2+ internalization after 1 hr by fluo-4-AM dye based fluorescence assay; assay type: functional, cell-based
[18] = biological target: Metabotropic glutamate receptor 3 (Homo sapiens) (UniProt Q14832); assay: Antagonist activity at human metabotropic glutamate receptor 3 expressed in HEK293 cells assessed as inhibition of glutamate-induced Ca2+ internalization after 1 hr by fluo-4-AM dye based fluorescence assay; assay type: functional, cell-based
[19] = biological target: Metabotropic glutamate receptor 6 (Rattus norvegicus) (UniProt P35349); assay: Antagonist activity at rat metabotropic glutamate receptor 6 expressed in CHO cell membranes assessed as inhibition of glutamate-induced [35S]GTPgammaS binding preincubated for 30 mins followed by [35S]GTPgammaS addition measured after 30 mins by Topcount scintillation counting method; assay type: functional
[20] = biological target: Metabotropic glutamate receptor 8 (Homo sapiens) (UniProt O00222); assay: Antagonist activity at human metabotropic glutamate receptor 8 expressed in HEK293 cells assessed as inhibition of glutamate-induced Ca2+ internalization after 1 hr by fluo-4-AM dye based fluorescence assay; assay type: functional, cell-based
[21] = biological target: Metabotropic glutamate receptor 7 (Homo sapiens) (UniProt Q14831); assay: Antagonist activity at human metabotropic glutamate receptor 7 expressed in HEK293 cells assessed as inhibition of glutamate-induced Ca2+ internalization after 1 hr by fluo-4-AM dye based fluorescence assay; assay type: functional, cell-based
[22] = biological target: Metabotropic glutamate receptor 5 (Homo sapiens) (UniProt P41594); assay: Positive allosteric modulation of human metabotropic glutamate receptor 5 expressed in HEK293 cells assessed as induction of Ca2+ […] after 1 hr in the presence of glutamate by fluo-4-AM dye based fluorescence assay; assay type: functional, cell-based
[23] = biological target: T1, Metabotropic glutamate receptor 2; assay: Positive allosteric modulation of human metabotropic glutamate receptor 2 expressed in CHOK1 cells assessed as cellular impedance at 600 nM incubated for 5mins followed by compound washout in presence of endogenous glutamate levels by RTCA; assay type: cell-based
[24] = biological target: Metabotropic glutamate receptor 5 (Homo sapiens) (UniProt P41594); assay: Agonist activity at human metabotropic glutamate receptor 5 expressed in HEK293 cells assessed as induction of Ca2+ internalization after 1 hr by fluo-4-AM dye based fluorescence assay; assay type: functional, cell-based
[25] = biological target: Metabotropic glutamate receptor 4 (Homo sapiens) (UniProt Q14833); assay: Agonist activity at human metabotropic glutamate receptor 4 assessed as increase in [35S]GTPgammaS binding preincubated for 30 mins followed by [35S]GTPgammaS addition measured after 30 mins by Topcount scintillation counting method; assay type: functional
[26] = biological target: Metabotropic glutamate receptor 4 (Homo sapiens) (UniProt Q14833); assay: Antagonist activity at human metabotropic glutamate receptor 4 assessed as inhibition of glutamate-induced [35S]GTPgammaS binding preincubated for 30 mins followed by [35S]GTPgammaS addition measured after 30 mins by Topcount scintillation counting method; assay type: functional
[27] = biological target: Metabotropic glutamate receptor 1 (Homo sapiens) (UniProt Q13255); assay: Agonist activity at human metabotropic glutamate receptor 1 expressed in HEK293 cells assessed as induction of Ca2+ internalization after 1 hr by fluo-4-AM dye based fluorescence assay; assay type: functional, cell-based
[28] = biological target: Metabotropic glutamate receptor 1 (Homo sapiens) (UniProt Q13255); assay: Antagonist activity at human metabotropic glutamate receptor 1 expressed in HEK293 cells assessed as inhibition of glutamate-induced Ca2+ internalization after 1 hr by fluo-4-AM dye based fluorescence assay; assay type: functional, cell-based
[29] = biological target: Metabotropic glutamate receptor 5 (Homo sapiens) (UniProt P41594); assay: Antagonist activity at human metabotropic glutamate receptor 5 expressed in HEK293 cells assessed as inhibition of glutamate-induced Ca2+ internalization after 1 hr by fluo-4-AM dye based fluorescence assay; assay type: functional, cell-based
CHO-K1 = assay: Effect on cellular impedance in CHOK1 cells up to 1 uM measured for 20 mins with 15 sec time interval followed by 40 mins with 5 mins time interval and subsequently measured with 15 mins time interval by RTCA; assay type: functional, cell-based; conditions: Cricetulus griseus
Summary of the method: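 xCELLigence impedance used 40,000 cells/well of wild-type CHO-K1 or CHO-K1_hmGlu2, rested 30 min at room temperature, then 18 h at 37°C, 5% CO2. Cells got 100 nM or 1 µM compound. Reads: every 15 s for 20 min, 5 min for 40 min, then 15 min. Baseline-corrected; three repeats in duplicate.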

Sequence of Metabotropic glutamate receptor 5 (Homo sapiens) (P41594 21-1212 limits assumed): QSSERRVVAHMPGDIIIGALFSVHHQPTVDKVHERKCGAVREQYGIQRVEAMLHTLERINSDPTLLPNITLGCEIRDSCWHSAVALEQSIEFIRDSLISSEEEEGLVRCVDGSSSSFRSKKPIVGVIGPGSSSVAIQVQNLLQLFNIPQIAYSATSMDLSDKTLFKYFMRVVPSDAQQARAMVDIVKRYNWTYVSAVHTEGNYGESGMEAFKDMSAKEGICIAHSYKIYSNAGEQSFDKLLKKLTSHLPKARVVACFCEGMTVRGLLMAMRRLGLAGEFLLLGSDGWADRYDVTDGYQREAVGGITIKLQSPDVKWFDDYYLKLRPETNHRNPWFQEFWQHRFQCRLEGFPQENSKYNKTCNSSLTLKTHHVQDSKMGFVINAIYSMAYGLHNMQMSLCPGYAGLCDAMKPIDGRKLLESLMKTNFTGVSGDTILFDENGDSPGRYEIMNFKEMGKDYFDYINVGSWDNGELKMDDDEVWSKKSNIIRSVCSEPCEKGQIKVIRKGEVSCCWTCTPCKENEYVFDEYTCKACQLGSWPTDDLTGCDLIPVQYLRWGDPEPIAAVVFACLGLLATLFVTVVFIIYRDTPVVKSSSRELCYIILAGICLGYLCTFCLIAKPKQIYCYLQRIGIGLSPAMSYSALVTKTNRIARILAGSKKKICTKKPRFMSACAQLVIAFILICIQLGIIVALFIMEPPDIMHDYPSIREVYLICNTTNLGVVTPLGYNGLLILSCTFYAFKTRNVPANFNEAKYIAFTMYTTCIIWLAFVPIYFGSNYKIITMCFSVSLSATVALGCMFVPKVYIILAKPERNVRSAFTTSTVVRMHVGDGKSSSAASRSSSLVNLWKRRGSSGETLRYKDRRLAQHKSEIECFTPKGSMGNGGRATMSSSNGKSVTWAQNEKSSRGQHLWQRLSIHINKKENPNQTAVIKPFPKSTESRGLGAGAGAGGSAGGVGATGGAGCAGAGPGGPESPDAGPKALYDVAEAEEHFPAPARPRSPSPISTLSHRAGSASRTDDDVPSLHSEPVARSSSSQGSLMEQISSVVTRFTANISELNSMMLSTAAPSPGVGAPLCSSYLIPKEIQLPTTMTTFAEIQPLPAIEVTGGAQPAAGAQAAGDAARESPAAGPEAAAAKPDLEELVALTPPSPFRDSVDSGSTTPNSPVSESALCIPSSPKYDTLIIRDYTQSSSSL
Sequence of Metabotropic glutamate receptor 1 (Homo sapiens) (Q13255 19-1194 limits assumed): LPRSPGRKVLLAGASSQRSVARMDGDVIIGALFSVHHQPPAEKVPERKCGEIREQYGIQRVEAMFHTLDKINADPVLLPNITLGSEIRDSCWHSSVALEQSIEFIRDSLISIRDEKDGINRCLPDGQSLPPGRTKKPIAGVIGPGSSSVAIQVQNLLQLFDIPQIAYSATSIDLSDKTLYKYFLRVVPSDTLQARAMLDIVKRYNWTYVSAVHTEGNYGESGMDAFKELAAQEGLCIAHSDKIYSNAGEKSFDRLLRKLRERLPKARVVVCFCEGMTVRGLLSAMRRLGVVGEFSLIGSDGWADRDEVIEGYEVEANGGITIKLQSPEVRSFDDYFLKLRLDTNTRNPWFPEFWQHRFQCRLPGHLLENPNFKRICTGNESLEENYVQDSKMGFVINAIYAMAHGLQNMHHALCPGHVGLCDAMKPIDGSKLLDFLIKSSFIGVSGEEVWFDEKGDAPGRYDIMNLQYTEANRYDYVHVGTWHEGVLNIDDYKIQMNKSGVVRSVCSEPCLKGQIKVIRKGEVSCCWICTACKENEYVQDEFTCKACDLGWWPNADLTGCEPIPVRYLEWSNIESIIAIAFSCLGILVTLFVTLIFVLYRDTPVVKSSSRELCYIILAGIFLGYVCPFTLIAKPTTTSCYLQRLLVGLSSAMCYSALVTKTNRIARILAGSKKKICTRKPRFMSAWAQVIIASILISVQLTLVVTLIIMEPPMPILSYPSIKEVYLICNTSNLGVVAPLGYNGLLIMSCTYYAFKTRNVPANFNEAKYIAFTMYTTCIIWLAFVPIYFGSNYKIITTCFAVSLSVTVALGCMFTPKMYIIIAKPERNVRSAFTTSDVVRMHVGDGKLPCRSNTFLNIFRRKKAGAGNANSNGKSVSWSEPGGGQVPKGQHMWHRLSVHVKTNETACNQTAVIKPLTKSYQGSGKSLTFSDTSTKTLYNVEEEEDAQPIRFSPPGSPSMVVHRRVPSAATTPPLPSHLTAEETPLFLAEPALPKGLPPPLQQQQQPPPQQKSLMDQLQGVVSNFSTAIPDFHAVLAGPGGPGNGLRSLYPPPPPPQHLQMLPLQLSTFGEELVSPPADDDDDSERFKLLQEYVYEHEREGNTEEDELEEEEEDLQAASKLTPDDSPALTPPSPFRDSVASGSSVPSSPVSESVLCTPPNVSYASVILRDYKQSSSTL

SMILES: FC(F)(F)c1c(-c2ccc(NC3CCOCC3)c(Cl)c2)ccn2c(CC3CC3)nnc12
- Kd [1]: 3.8 nM
- EC50 [2]: 18.6 nM
- TIME [3]: 0.25 h
- Ki [4]: 5.01 nM
- Activity [5]: inactive
- K [6]: 1.8 ×10⁷ /M/min
- EC80 [7]: 200 nM
- EC50 [8]: 18.6 nM
- K [9]: 0.067 min⁻¹

SMILES: Fc1cc(-c2ccn3c(CC4CC4)nnc3c2C(F)(F)F)ccc1Oc1ccnc(C2CC2)c1
- Kd [1]: 8.6 nM
- Activity (Rattus norvegicus [10]): Non-Toxic
- Drug uptake(free) (Brain): 3.5 ng/g
- EC50 [2]: 18.6 nM
- TIME [3]: 0.0883 h
- Ki [4]: 3.63 nM
- K [6]: 2.2 ×10⁷ /M/min
- Activity (Rattus norvegicus [11]): Active
- K [9]: 0.189 min⁻¹

SMILES: O[C@]1(C2CC2)CC[C@H](Nc2ccc(-c3ccn4c(CC5CC5)nnc4c3C(F)(F)F)cc2Cl)CC1
- Kd [1]: 1.5 nM
- EC50 [2]: 1.12 nM
- Activity [12]: Active
- TIME [3]: 0.825 h
- Ki [4]: 0.891 nM
- K [6]: 1.4 ×10⁷ /M/min
- EC80 [7]: 60 nM
- EC50 [8]: 11.2 nM
- K [9]: 0.02 min⁻¹

SMILES: CC(C)C(=O)c1ccc(OCc2ccc(CNC(=O)c3cn(C)cn3)cc2)c(C(F)(F)F)c1O
- Kd [1]: 100 nM
- EC50 [2]: 107 nM
- TIME [3]: 0.14 h
- K [6]: 1.2 ×10⁶ /M/min
- Ki [13]: 79.4 nM
- K [9]: 0.12 min⁻¹

SMILES: Cc1ccc(Oc2ccc(-c3ccn4c(CC5CC5)nnc4c3C(F)(F)F)cc2F)c(C)n1
- Kd [1]: 2.5 nM
- Activity (Rattus norvegicus [10]): Non-Toxic
- Drug uptake(free) (Brain): 5 ng/g
- EC50 [2]: 8.71 nM
- TIME [3]: 0.502 h
- Ki [4]: 2.57 nM
- K [6]: 1.3 ×10⁷ /M/min
- Activity (Rattus norvegicus [11]): Active
- K [9]: 0.033 min⁻¹

SMILES: FC(F)(F)c1c(-c2ccc(OC3CCOCC3)c(Cl)c2)ccn2c(CC3CC3)nnc12
- Kd [1]: 12.3 nM
- Activity [14]: inactive
- Activity [15]: inactive
- Activity [16]: inactive
- EC50 [2]: 38 nM
- Activity [17]: inactive
- TIME [3]: 0.0683 h
- inhibition [18]: inactive
- inhibition [19]: inactive
- Ki [4]: 5.25 nM
- K [6]: 2 ×10⁷ /M/min
- inhibition [20]: inactive
- inhibition [21]: inactive
- Activity [22]: inactive
- Activity [23]: inactive
- Activity [24]: inactive
- EC80 [7]: 600 nM
- Activity [25]: inactive
- inhibition [26]: inactive
- Activity [27]: inactive
- inhibition [28]: inactive
- EC50 [8]: 89.1 nM
- inhibition [29]: inactive
- K [9]: 0.241 min⁻¹

SMILES: FC(F)(F)c1c(CN2CCC(c3ccccc3)CC2)ccn2c(CC3CC3)nnc12
- Activity (CHO-K1): inactive

SMILES: N#Cc1c(N2CCC(c3ccccc3)CC2)ccn(CC2CC2)c1=O
- Kd [1]: 51 nM
- EC50 [2]: 79.4 nM
- TIME [3]: 0.185 h
- K [6]: 1.7 ×10⁶ /M/min
- Ki [13]: 26.3 nM
- K [9]: 0.09 min⁻¹
